One may read the Ki as the dissociation constant of the complex between target and ligand, obtained from inhibition or displacement. High values mean lower affinity, low ones higher affinity.

The test system of experiment [1] is TA3. Nature of the experiment: Growth inhibition of mouse TA3 cells at 10^-4 M after 3 days incubation in presence of 10^-7 M pyridoxal. Type of experiment: functional.
Experiment [2] deals with TA3. Nature of the experiment: Growth inhibition of mouse TA3 cells after 3 days incubation in presence of 10^-5 M pyridoxal. Type of experiment: functional. The essentials: (§1)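 Mouse mammary adenocarcinoma TA3 cells were grown in stationary upright tubes with 10% horse serum and pyridoxal at 10⁻⁷ M (minimal growth) or 10⁻⁵ M. The inoculum was 50 000 cells, with compound added in an equal volume of medium. Cells were incubated for 3 days, and growth was read by protein assay. Five tubes were used per concentration, with repeats for active compounds. The 50% inhibitory concentration was derived.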

Experiment [3] relates to TA3. Nature of the experiment: Growth inhibition of mouse TA3 cells after 3 days incubation in presence of 10^-7 M pyridoxal. The conditions noted are these: for IC50: Mus musculus, TA3, 72 h, read-out: ID50 (the source's name). The format is functional. In short, it runs like this: as §1
A further experiment concerns the target T1, Pyridoxal kinase (Homo sapiens, UniProt O00764).
T1 sequence (O00764 whole entry): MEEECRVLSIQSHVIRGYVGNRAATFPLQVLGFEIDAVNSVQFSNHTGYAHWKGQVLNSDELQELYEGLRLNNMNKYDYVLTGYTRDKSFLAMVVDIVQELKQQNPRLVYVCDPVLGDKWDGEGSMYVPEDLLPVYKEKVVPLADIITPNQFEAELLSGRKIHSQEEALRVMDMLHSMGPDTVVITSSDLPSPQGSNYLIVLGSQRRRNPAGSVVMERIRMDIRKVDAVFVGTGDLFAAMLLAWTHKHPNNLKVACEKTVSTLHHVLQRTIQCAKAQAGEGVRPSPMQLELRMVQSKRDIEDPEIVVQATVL
Briefly: Noncompetitive inhibition of pyridoxal phosphokinase (unknown origin) using ATP-gamma-[32P].

Each structure is given as a SMILES string. Active and inactive are the calls of the source. The rule behind the calls is not given here.

For `C=Cc1c(CO)cnc(CO)c1O`, the inhibition result with TA3 [1] was “inactive”.
Regarding `C=Cc1c(CO)cnc(C)c1O`, the inhibition result in the experiment on TA3 [2] was “inactive”. In addition, the IC50 in the experiment on TA3 [3] is 0.0025 µM.
Consider `C=Cc1ncc(CO)c(C=C)c1O.Cl`, for which the ID50 with TA3 [2] worked out at 3.2 ×10⁻⁵ M. For the same molecule, the IC50 in the experiment on TA3 [3] was found to be 6.8 µM.
Take `C=Cc1ncc(CO)c(CO)c1O`: the inhibition entry with TA3 [2] was “Active”. In addition, in the experiment with TA3 [3], the IC50 turned out to be 9.4 µM.
As for `Cc1c(CO)cnc(C=O)c1O`, the ID50 was determined as 1.6 ×10⁻⁴ M in the experiment on TA3 [2] and 6 ×10⁻⁵ M in the experiment on TA3 [3].
`C=Cc1ncc(CO)c(C)c1O.Cl`: the inhibition constant Ki on Pyridoxal kinase stood at 68.1 µM. For the same molecule, the ID50 in the experiment with TA3 [2] worked out at 3.2 ×10⁻⁵ M. Besides, in the experiment with TA3 [3], the IC50 is 3 µM.
With `C=Cc1ncc(COP(=O)(O)O)c(C)c1O`, the ID50 is on record as 1.8 ×10⁻⁴ M in the experiment with TA3 [2] and 3.8 ×10⁻⁵ M in the experiment with TA3 [3].
As to `C=Cc1ncc(COP(=O)(O)O)c(C=C)c1O`, in the experiment with TA3 [1], the inhibition entry is “inactive”.
`Cc1c(CO)cnc(/C=N/NC(N)=S)c1O`: the inhibition entry in the experiment on TA3 [2] is “Active”. The IC50 in the experiment with TA3 [3] turned out to be 2.7 µM.
As to `Cc1ncc(CO)c(C)c1O`, the inhibition result with TA3 [2] is “inactive”. Moreover, the ID50 with TA3 [3] stood at 6.8 ×10⁻⁸ M.
With `Cc1c(CO)cnc(/C=N/O)c1O`, the “inhibition (INH)” value in the experiment with TA3 [1] came to 40%.
On to `Cc1c(CO)cnc(CO)c1O`, for which the inhibition result with TA3 [1] is “inactive”.
